What all share (assay type): functional
For assay [1], the system named is Mus musculus. Briefly: Analgesic activity was measured on phenylquinone writhing in mice at 128 mg/kg subcutaneous dose. The conditions noted are these: sc. The method, boiled down: (§1)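 Male Swiss albino mice, 18-22 g, five per group. Compound suspended in physiological saline with Tween 80 and given sc. 30 min later, 0.03% phenyl-p-benzoquinone given ip at 0.1 mL/10 g body weight. Total writhes per animal counted against a vehicle-treated control group. % change = (writhes treated/writhes control) × 100 − 100.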

The subject of assay [2] is Trichomonas vaginalis. Briefly: Compound was measured as concentration of compound required for 90% growth inhibition of Trichomonas vaginalis. The method, boiled down:
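Tube dilution in modified TYM basal medium, with compound added in µg/mL of medium. Inoculum 1 × 10^5/mL T. vaginalis trophozoites pre-grown 48 h in the same medium. Incubated 24 and 48 h at 35 °C. Aliquots diluted in saline with 1% formaldehyde and counted in a Speirs-Levy chamber. MIC is the lowest concentration giving 90% growth inhibition.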

Assay [3] relates to Mus musculus. Briefly: Analgesic activity was measured on phenylquinone writhing in mice at 64 mg/kg subcutaneous dose. Conditions: sc. An outline of the steps:
as §1
(In writhing tests, fewer writhes than in controls are read as antinociception.)

Assay [4] has as its system Mus musculus. Description: Analgesic activity was measured of phenylquinone writhing in mice at 32 mg/kg subcutaneous dose. The conditions noted are these: sc. An outline of the steps:
as §1

For assay [5], the system named is Mus musculus. Description: Analgesic activity was measured of phenylquinone writhing in mice at 16 mg/kg subcutaneous dose. Conditions: sc. The method, boiled down: as §1
For assay [6], the system named is Mus musculus. Briefly: Analgesic activity was measured of phenylquinone writhing in mice at 64 mg/kg subcutaneous dose. The conditions noted are these: sc. An outline of the steps: as §1
Assay [7] concerns Mus musculus. Description: Analgesic activity was measured of phenylquinone writhing in mice at 8 mg/kg subcutaneous dose. Conditions: sc. The method, boiled down: as §1
For assay [8], the system named is Mus musculus. Description: Analgesic activity was measured of phenylquinone writhing in mice at 4 mg/kg subcutaneous dose. The conditions noted are these: sc. An outline of the steps: as §1
The test system of assay [9] is Mus musculus. Briefly: Analgesic activity was measured on phenylquinone writhing in mice at 50 mg/kg subcutaneous dose. Conditions: sc. The method, boiled down: as §1
Assay [10] deals with Mus musculus. Description: Analgesic activity was measured on phenylquinone writhing in mice at 56 mg/kg subcutaneous dose. Conditions: sc. An outline of the steps:
as §1

Bounds are passed on as bounds.

`O=S(=O)(c1ccccc1)N1[C@@H]2CC=CN[C@@H]21` (stereo partly drawn): the inhibition in vivo (as a rule, the percentage by which the read-out fell short of the control) at 128 mg/kg in [1] is 47%.

Turning to `CC(=O)Nc1ccc(S(=O)(=O)N2[C@@H]3CC=CN(C)[C@@H]32)cc1` (stereo partly drawn), in assay [2], the MIC – broadly, the lowest concentration that inhibits growth of the organism – is less than 10 µg/mL. The same molecule had an inhibition in vivo at 128 mg/kg in [1] of 95%.

Turning to `CN1C=CC[C@@H]2[C@H]1N2S(C)(=O)=O` (stereo partly drawn), the MIC in assay [2] is less than 10 µg/mL. This molecule also gave an inhibition in vivo at 128 mg/kg in assay [1] of 50%.

In assay [3], `CN1C=CC[C@@H]2[C@H]1N2C#N` registered an inhibition in vivo at 64 mg/kg of 86%. In addition, the MIC in assay [2] was less than 10 µg/mL.

As to `CN1C=CC[C@@H]2[C@H]1N2S(=O)(=O)c1ccc(N)cc1` (stereo partly drawn), in [4], the inhibition in vivo at 32 mg/kg was 69%. Besides, the inhibition in vivo at 16 mg/kg in assay [5] stood at 45%. This molecule also registered an inhibition in vivo at 64 mg/kg in assay [6] of 78%. Moreover, in [2], the MIC is less than 10 µg/mL. The inhibition in vivo at 8 mg/kg in [7] is 40%. The same molecule yielded an inhibition in vivo at 128 mg/kg in assay [1] of 97%. Besides, the inhibition in vivo at 4 mg/kg in assay [8] came out at 23%.

In the case of `CN1C=CC[C@@H]2[C@H]1N2S(=O)(=O)c1ccccc1` (stereo partly drawn), in [3], at 64 mg/kg the inhibition in vivo was 92%. Besides, the MIC in [2] is less than 10 µg/mL.

`CC(=O)Oc1ccccc1C(=O)O` [ASPIRIN] came in with an inhibition in vivo at 50 mg/kg in [9] of 50%.

As to `CCC(=O)O[C@](Cc1ccccc1)(c1ccccc1)[C@H](C)CN(C)C` [PROPOXYPHENE], the inhibition in vivo at 56 mg/kg in assay [10] is 50%.
